Here are results for four compounds from ChEMBL document CHEMBL4680226, “Design, synthesis, and evaluation of N-phenyl-4-(2-phenylsulfonamido)-benzamides as microtubule-targeting agents in drug-resistant cancer cells, displaying HDAC inhibitory response” (Eur J Med Chem, 2020).

Calls of active or inactive are those of the source. The calls are words filed in the database; no cut-off is given here.

Test [1] is described as follows: Antiproliferative activity against human KB7D cells incubated for 48 hrs by SRB assay. In kind it is functional. An outline of the steps:
(§1)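 KB parental and resistant sublines kept in RPMI 1640 with 5% FBS at 37 °C, 5% CO2. Cells plated, left overnight, then given graded compound concentrations for 48 h. A time-zero plate was fixed with 10% TCA at dosing. Cells were stained with 0.4% SRB in 1% acetic acid, unbound dye washed off, bound dye dissolved in 10 mM Tris base, and absorbance read at 515 nm.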
In general terms: In SRB staining, fixed cells bind dye roughly in proportion to their protein.

In test [2] the test system is KB. Briefly: Antiproliferative activity against human KB cells incubated for 48 hrs by SRB assay. It counts as functional. An outline of the steps: as §1
A short description of test [3]: Antiproliferative activity against human KB-VIN cells incubated for 48 hrs by SRB assay. To be noted: KBVIN. In kind it is functional. A digest of the protocol: as §1
Test [4] relates to KB7D. Briefly: Induction of apoptosis in human KB7D cells assessed as increase in activated gammaH2AX expression at 0.1 uM measured after 24 hrs by Western blot analysis. In kind it is functional, cell-based. An outline of the steps:
(§2)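 Resistant KB cells attached overnight, then drug-treated at the stated concentrations and times (24 h or 48 h). Lysates were immunoblotted for cleaved PARP, caspase-3, -8 and -9, and γH2AX, with anti-mouse or anti-rabbit IgG secondaries.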

Test [5] concerns KB7D. The test is described as follows: Induction of apoptosis in human KB7D cells assessed as increase in activated gammaH2AX expression at 5 uM measured after 24 hrs by Western blot analysis. In kind it is functional, cell-based. A digest of the protocol:
as §2
In general terms: A western blot detects proteins with antibodies after separation by electrophoresis.

Test [6] concerns the target T1, Tubulin (Homo sapiens) (UniProt P68371+Q9H4B7+P0DPH7+P68366+Q13509+Q71U36+P04350+Q3ZCM7+P07437+P68363+Q9BQE3+Q6PEY2+Q13885+Q9BVA1+Q9BUF5). The test is described as follows: Induction of microtubule aggregation in human KB7D cells assessed as polymerized fraction at 0.1 uM measured after 16 hrs by SDS-PAGE analysis (reference value: 34%). In kind it is cell-based. An outline of the steps: (§3)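 KB-Vin or KB-7D cells treated 16 h, then lysed 5 min at 37 °C in the dark in hypotonic buffer (1% NP-40, 1 mmol/L MgCl2, 2 mmol/L EGTA, 50 mmol/L Tris-HCl pH 6.8, protease inhibitors). Spun 13000 rpm, 10 min, room temperature. Soluble supernatant and resuspended polymerized pellet run on SDS-PAGE.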

For test [7], the target named is T1, Tubulin (Homo sapiens). The test is described as follows: Induction of microtubule aggregation in human KB-VIN cells at 1 uM measured after 24 hrs by DAPI staining based deconvolution fluorescence microscopic analysis. It counts as cell-based. A digest of the protocol: (§4)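 Cells on glass coverslips treated 24 h, fixed in 4% paraformaldehyde for 15 min, and permeabilized with 0.5% Triton X-100. Blocked in PBS/2% BSA, stained with anti-beta-tubulin (1:250) and Alexa 488 anti-mouse (1:250), and mounted with DAPI. Imaged by wide-field deconvolution microscopy.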

The target in test [8] is T1, Tubulin (Homo sapiens). Briefly: Induction of microtubule aggregation in human KB-VIN cells assessed as polymerized fraction at 0.01 uM measured after 16 hrs by SDS-PAGE analysis (reference value: 34%). It counts as cell-based. An outline of the steps: as §3
Test [9] has as its target T1, Tubulin (Homo sapiens). The test is described as follows: Induction of microtubule aggregation in human KB-VIN cells assessed as polymerized fraction at 0.1 uM measured after 16 hrs by SDS-PAGE analysis (reference value: 34%). It counts as cell-based. An outline of the steps:
as §3

The target of test [10] is T1, Tubulin (Homo sapiens). Briefly: Induction of microtubule aggregation in human KB7D cells assessed as polymerized fraction at 0.01 uM measured after 16 hrs by SDS-PAGE analysis (reference value: 34%). It counts as cell-based. A digest of the protocol:
as §3

Test [11] deals with T1, Tubulin (Homo sapiens). Briefly: Induction of microtubule aggregation in human KB7D cells at 1 uM measured after 24 hrs by DAPI staining based deconvolution fluorescence microscopic analysis. In kind it is cell-based. A digest of the protocol: as §4
The target in test [12] is T1, Tubulin (Homo sapiens). Briefly: Induction of microtubule aggregation in human KB-VIN cells assessed as polymerized fraction at 1 uM measured after 16 hrs by SDS-PAGE analysis (reference value: 34%). In kind it is cell-based. A digest of the protocol:
as §3

In test [13] the target is T1, Tubulin (Homo sapiens). Briefly: Induction of microtubule aggregation in human KB7D cells assessed as polymerized fraction at 1 uM measured after 16 hrs by SDS-PAGE analysis (reference value: 34%). In kind it is cell-based. An outline of the steps:
as §3

Test [14] has as its system KB-VIN. Briefly: Cell cycle arrest in human KB-VIN cells assessed as increase in accumulation at sub-G1 phase at 0.01 to 0.1 uM measured after 24 hrs by propidium iodide staining based flow cytometry. The settings on record: dose 0.01-0.1 µM. In kind it is functional. An outline of the steps: (§5)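 Cells seeded at 2.5×10^5 per well and exposed to DMSO or compound for the stated times. They were washed in PBS and fixed overnight in ice-cold 70% ethanol at −20 °C. Staining used propidium iodide 80 µg/mL with 0.1% Triton X-100 and RNase A 100 µg/mL in PBS. DNA content was read by FACScan flow cytometry.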

Test [15] concerns KB-VIN. Briefly: Induction of apoptosis in human KB-VIN cells assessed as increase in cleaved PARP expression at 0.1 uM measured after 24 hrs by Western blot analysis. In kind it is functional, cell-based. A digest of the protocol:
as §2

In test [16] the target is T1, Tubulin (Homo sapiens). Briefly: Induction of microtubule disruption in human KB-VIN cells assessed as polymerized fraction at 0.1 uM measured after 16 hrs by SDS-PAGE analysis (reference value: 23.1 to 25.5%). It counts as cell-based. A digest of the protocol:
as §3

The test system of test [17] is KB-VIN. Briefly: Induction of apoptosis in human KB-VIN cells assessed as increase in cleaved caspase-8 expression at 0.1 uM measured after 48 hrs by Western blot analysis. It counts as functional, cell-based. A digest of the protocol:
as §2

In test [18] the target is T1, Tubulin (Homo sapiens). The test is described as follows: Induction of microtubule disruption in human KB7D cells assessed as polymerized fraction at 0.01 uM measured after 16 hrs by SDS-PAGE analysis (reference value: 26.4 to 29%). In kind it is cell-based. A digest of the protocol: as §3
For test [19], the system named is KB-VIN. The test is described as follows: Induction of apoptosis in human KB-VIN cells assessed as increase in cleaved PARP expression at 0.1 uM measured after 48 hrs by Western blot analysis. In kind it is functional, cell-based. An outline of the steps: as §2
In test [20] the test system is KB-VIN. The test is described as follows: Cell cycle arrest in human KB-VIN cells assessed as increase in accumulation at sub-G1 phase at 0.1 uM measured after 48 hrs by propidium iodide staining based flow cytometry. It counts as functional. A digest of the protocol: as §5
In general terms: Flow cytometry measures light scatter and fluorescence of single cells or particles in a stream.

Test [21] has as its system KB-VIN. Briefly: Induction of apoptosis in human KB-VIN cells assessed as increase in activated gammaH2AX expression at 0.1 uM measured after 24 hrs by Western blot analysis. In kind it is functional, cell-based. A digest of the protocol:
as §2

Test [22] has as its target T1, Tubulin (Homo sapiens). Briefly: Induction of microtubule disruption in human KB-VIN cells assessed as polymerized fraction at 0.01 uM measured after 16 hrs by SDS-PAGE analysis (reference value: 23.1 to 25.5%). It counts as cell-based. A digest of the protocol: as §3
The test system of test [23] is KB-VIN. Briefly: Induction of apoptosis in human KB-VIN cells assessed as increase in cleaved caspase-3 expression at 0.1 uM measured after 24 hrs by Western blot analysis. In kind it is functional, cell-based. A digest of the protocol:
as §2

Test [24] has as its system KB-VIN. The test is described as follows: Induction of apoptosis in human KB-VIN cells assessed as increase in cleaved caspase-9 expression at 0.1 uM measured after 48 hrs by Western blot analysis. It counts as functional, cell-based. An outline of the steps:
as §2

For test [25], the system named is KB-VIN. Briefly: Induction of apoptosis in human KB-VIN cells assessed as increase in cleaved caspase-3 expression at 0.1 uM measured after 48 hrs by Western blot analysis. It counts as functional, cell-based. An outline of the steps:
as §2

The target in test [26] is T1, Tubulin (Homo sapiens). The test is described as follows: Induction of microtubule disruption in human KB7D cells at 1 uM measured after 24 hrs by DAPI staining based deconvolution fluorescence microscopic analysis. It counts as cell-based. An outline of the steps: as §4
Test [27] has as its target T1, Tubulin (Homo sapiens). Briefly: Induction of microtubule disruption in human KB7D cells assessed as polymerized fraction at 0.1 uM measured after 16 hrs by SDS-PAGE analysis (reference value: 26.4 to 29%). In kind it is cell-based. A digest of the protocol: as §3
The subject of test [28] is KB-VIN. The test is described as follows: Induction of apoptosis in human KB-VIN cells assessed as increase in cleaved caspase-8 expression at 0.1 uM measured after 24 hrs by Western blot analysis. It counts as functional, cell-based. A digest of the protocol: as §2
The subject of test [29] is KB-VIN. Briefly: Induction of apoptosis in human KB-VIN cells assessed as increase in activated gammaH2AX expression at 0.1 uM measured after 48 hrs by Western blot analysis. It counts as functional, cell-based. A digest of the protocol:
as §2

Test [30] deals with T1, Tubulin (Homo sapiens). The test is described as follows: Induction of microtubule disruption in human KB-VIN cells at 1 uM measured after 24 hrs by DAPI staining based deconvolution fluorescence microscopic analysis. It counts as cell-based. A digest of the protocol:
as §4

The target in test [31] is T1, Tubulin (Homo sapiens). The test is described as follows: Induction of microtubule disruption in human KB7D cells assessed as polymerized fraction at 1 uM measured after 16 hrs by SDS-PAGE analysis (reference value: 26.4 to 29%). It counts as cell-based. A digest of the protocol:
as §3

In test [32] the test system is KB-VIN. The test is described as follows: Induction of apoptosis in human KB-VIN cells assessed as increase in cleaved caspase-9 expression at 0.1 uM measured after 24 hrs by Western blot analysis. It counts as functional, cell-based. A digest of the protocol:
as §2

Test [33] has as its target T1, Tubulin (Homo sapiens). Briefly: Induction of microtubule disruption in human KB-VIN cells assessed as polymerized fraction at 1 uM measured after 16 hrs by SDS-PAGE analysis (reference value: 23.1 to 25.5%). It counts as cell-based. An outline of the steps: as §3

A word on the GI50: it is the concentration that inhibits growth by half. With `COc1ccc(S(=O)(=O)Nc2cccnc2Nc2ccc(O)cc2)cc1` [ABT-751], the GI50 in test [1] was found to be 444 nM; in test [2], 801 nM; in [3], 2070 nM. Also, in test [4], the result was Active.

As for `Nc1ccccc1NC(=O)c1ccc(CNC(=O)OCc2cccnc2)cc1` [ENTINOSTAT], the 50% growth inhibitory concentration (GI50) in [1] was found to be 5680 nM; in [2] it was 6630 nM; in test [3], 7710 nM. Besides, in test [5], the result was Active.

`CC(=O)O[C@H]1C(=O)[C@@]2(C)[C@H]([C@H](OC(=O)c3ccccc3)[C@]3(O)C[C@H](OC(=O)[C@H](O)[C@@H](NC(=O)c4ccccc4)c4ccccc4)C(C)=C1C3(C)C)[C@]1(OC(C)=O)CO[C@@H]1C[C@@H]2O`: the Activity in test [6] is 59.7%; in test [8], 41.1%; in [9] it was 45.9%; in test [10], 45.9%; in test [12] it was 46.1%; in test [13] it was 61.5%. The result in test [7] and in test [11] was Active.

`CC[C@]1(O)C[C@H]2CN(CCc3c([nH]c4ccccc34)[C@@](C(=O)OC)(c3cc4c(cc3OC)N(C=O)[C@H]3[C@@](O)(C(=O)OC)[C@H](OC(C)=O)[C@]5(CC)C=CCN6CC[C@]43[C@@H]65)C2)C1` [VINCRISTINE]: the result in test [14], in test [15], in test [17], in test [19], in test [20] and in [21] was Active. In addition, the result in test [23], in [24], in [25], in test [26], in test [28] and in test [29] was Active. Besides, the result in [30] and in test [32] was Active. Also, the Activity in test [16] is 28.8%; in [18], 30.4%; in test [22], 25.5%; in test [27] it was 25.8%; in test [31], 29.1%; in [33], 25.2%. The GI50 stood at 1.86 nM in test [2] and 219 nM in test [3].
